Results published in ChEMBL document CHEMBL1811814, “Synthesis and evaluation of indole, pyrazole, chromone and pyrimidine based conjugates for tumor growth inhibitory activities--development of highly efficacious cytotoxic agents” (Eur J Med Chem, 2010).

What was measured:
Assay type in all cases: functional
NCI-H226 = assay: Growth inhibition of human NCI-H226 cells assessed tumor cell growth at 10^-5 M; set-up: scale not given: the % may be the effect or the level left
Procedure, shortened: (§1)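 NCI 60-human-tumor-cell-line panel screen. Each compound was tested at a single concentration of 10^-5 M, and percent growth of tumor cells was recorded for each cell line. Growth inhibition was expressed from these percent-growth values.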

HOP-92 = assay: Growth inhibition of human HOP92 cells; conditions: for CC50: read-out: LC50 (the source's name)
MCF7 = assay: Growth inhibition of human MCF7 cells; conditions: for CC50: read-out: LC50 (the source's name)
SK-MEL-28 = assay: Growth inhibition of human SK-MEL-28 cells; conditions: for CC50: read-out: LC50 (the source's name)
UO-31 = assay: Growth inhibition of human UO31 cells assessed tumor cell growth at 10^-5 M; set-up: scale not given: the % may be the effect or the level left
Procedure, shortened: (§2)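 Single-dose screen at 10^-5 M across the 60 human tumor cell line panel, run to NCI standards. The value is the percent growth of each cell line in the presence of compound. Compounds active at this dose moved on to five-concentration testing (10^-4 to 10^-8 M).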

SR [1] = assay: Growth inhibition of human SR cells assessed tumor cell growth at 10^-5 M; set-up: scale not given: the % may be the effect or the level left; procedure, shortened: as §2
CAKI-1 [2] = assay: Growth inhibition of human Caki1 cells; conditions: for CC50: read-out: LC50 (the source's name)
SR [3] = assay: Growth inhibition of human SR cells; conditions: for CC50: read-out: LC50 (the source's name)
HCC 2998 = assay: Growth inhibition of human HCC2998 cells assessed tumor cell growth at 10^-5 M; set-up: scale not given: the % may be the effect or the level left; procedure, shortened: as §1
U-251 = assay: Growth inhibition of human U251 cells assessed tumor cell growth at 10^-5 M; set-up: scale not given: the % may be the effect or the level left; procedure, shortened: as §2
OVCAR-4 = assay: Growth inhibition of human OVCAR4 cells; conditions: for CC50: read-out: LC50 (the source's name)
LOX IMVI = assay: Growth inhibition of human LOXIMVI cells assessed tumor cell growth at 10^-5 M; set-up: scale not given: the % may be the effect or the level left; procedure, shortened: as §1
CAKI-1 [4] = assay: Growth inhibition of human Caki1 cells assessed tumor cell growth at 10^-5 M; set-up: scale not given: the % may be the effect or the level left; procedure, shortened: as §1

| Compound | Activity (NCI-H226) [%] | GI50 (HOP-92) [µM] | CC50 (HOP-92) [µM] | GI50 (MCF7) [µM] | CC50 (MCF7) [µM] | GI50 (SK-MEL-28) [µM] | CC50 (SK-MEL-28) [µM] | Activity (UO-31) [%] | Activity (SR [1]) [%] | GI50 (CAKI-1 [2]) [µM] | CC50 (CAKI-1 [2]) [µM] | GI50 (SR [3]) [µM] | CC50 (SR [3]) [µM] | Activity (HCC 2998) [%] | Activity (U-251) [%] | GI50 (OVCAR-4) [µM] | CC50 (OVCAR-4) [µM] | Activity (LOX IMVI) [%] | Activity (CAKI-1 [4]) [%] |
| --- | --- | --- | --- | --- | --- | --- | --- | --- | --- | --- | --- | --- | --- | --- | --- | --- | --- | --- | --- |
| O=C1/C(=C\c2coc3ccccc3c2=O)c2ccccc2N1c1c(Cl)cccc1Cl | 90.68 | 4.7 | > 100 | 3.2 | > 100 | 3.8 | > 100 | 42.56 | 19.47 | 2.4 | > 100 | 1.4 | > 100 | 53 | 36.04 | 3.6 | > 100 | 37.07 | -7.88 |
| O=C1Nc2ccccc2/C1=C/c1cn(C(=O)c2c(Cl)cccc2Cl)c2ccccc12 | 48.1 | 1.5 | > 100 | – | – | – | – | 50.7 | – | 1.9 | > 100 | 2.2 | > 100 | – | 35.8 | – | – | 48.4 | 18.7 |
| CC1=NN(c2cccc(Cl)c2)C(=O)/C1=C\C=C\c1ccccc1 | 3.87 | 4.6 | > 100 | 1.1 | > 100 | 2 | 8.9 | 69.7 | 10.62 | 1.9 | > 100 | 2.3 | > 100 | 30.87 | -57.37 | 3.3 | > 100 | -87.87 | 52.22 |
| CC1=NN(c2cccc(Cl)c2)C(=O)/C1=C\c1c(O)ccc2ccccc12 | 1.04 | – | – | – | – | – | – | 66.56 | 29.7 | > 100 | > 100 | – | – | -22.22 | -10.7 | > 100 | > 100 | -79.39 | 34.96 |
| O=C1/C(=C\c2ccccn2)c2ccccc2N1c1c(Cl)cccc1Cl | 25.22 | – | – | – | – | – | – | 16.75 | -4.3 | 1.3 | 7.4 | – | – | -82.08 | -2.48 | 3.7 | > 100 | -89.2 | -1.37 |
